Test results from ChEMBL document CHEMBL1132374, “Sulfonamidopyrrolidinone factor Xa inhibitors: potency and selectivity enhancements via P-1 and P-4 optimization” (J Med Chem, 1999).

tested on: not listed separately; assay: (§1) Activated partial thromboplastin time measured; assay type: ADME
Procedure, shortened: (§2)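 Citrated human, dog (mongrel) and rat (Sprague-Dawley) plasma, freshly thawed, mixed 1:1 with compound dilutions. Clotting started on an automatic coagulation timer with actin-activated cephaloplastin reagent and 0.035 M CaCl2. Value is the concentration that doubles plasma clotting time.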

APTT | SMILES
1.5 µM | COc1ccc2ccc(S(=O)(=O)N(C)[C@H]3CCN(Cc4csc(C(=N)N)c4)C3=O)cc2c1

target: Coagulation factor X (Homo sapiens, UniProt P00742); assay: Inhibition of human coagulation factor Xa
Sequence (P00742 41-179 limits assumed): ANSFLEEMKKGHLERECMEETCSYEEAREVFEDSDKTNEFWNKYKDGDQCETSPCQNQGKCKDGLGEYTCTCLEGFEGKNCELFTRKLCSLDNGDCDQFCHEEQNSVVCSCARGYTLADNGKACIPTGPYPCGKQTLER
Sequence (P00742 235-488 limits assumed): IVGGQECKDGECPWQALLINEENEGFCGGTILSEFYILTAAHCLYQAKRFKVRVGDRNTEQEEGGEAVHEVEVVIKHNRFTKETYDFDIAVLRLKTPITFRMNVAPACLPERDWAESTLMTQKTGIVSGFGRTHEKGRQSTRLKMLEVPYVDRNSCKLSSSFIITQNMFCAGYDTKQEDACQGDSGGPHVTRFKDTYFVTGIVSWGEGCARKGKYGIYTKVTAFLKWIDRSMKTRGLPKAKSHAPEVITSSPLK

SMILES | Ki
COc1ccc2ccc(S(=O)(=O)N[C@H]3CCN(Cc4cc(C(=N)N)ccc4O)C3=O)cc2c1 | 3 nM
COc1ccc2ccc(S(=O)(=O)N[C@H]3CCN(Cc4cc(C(=N)N)ccc4N)C3=O)cc2c1 | 6 nM
N=C(N)c1ccc(O)c(CN2CC[C@H](NS(=O)(=O)c3ccc(-c4ccon4)s3)C2=O)c1 | 3 nM
N=C(N)c1cccc(CN2CC[C@H](NS(=O)(=O)c3ccc(-c4ccccc4)cc3)C2=O)c1 | 160 nM
N=C(N)c1cccc(CN2CC[C@H](NS(=O)(=O)c3ccc(-c4ccccn4)cc3)C2=O)c1 | 150 nM
COC(=O)COc1ccc(C(=N)N)cc1CN1CC[C@H](NS(=O)(=O)c2ccc3ccc(OC)cc3c2)C1=O | 8 nM
COc1ccc2ccc(S(=O)(=O)N[C@H]3CCN(Cc4cc(C(=N)N)ccc4OCC(=O)O)C3=O)cc2c1 | 1300 nM
N=C(N)c1cccc(CN2CC[C@H](NS(=O)(=O)c3ccc(-c4cccnc4)cc3)C2=O)c1 | 210 nM
COc1ccc2ccc(S(=O)(=O)N(C)[C@H]3CCN(Cc4cc(C(=N)N)ccc4N)C3=O)cc2c1 | 4 nM
Cn1ccnc1-c1ccc(S(=O)(=O)N[C@H]2CCN(Cc3cccc(C(=N)N)c3)C2=O)cc1 | 2600 nM
N=C(N)c1cccc(CN2CC[C@H](NS(=O)(=O)c3ccc(-c4ccccn4)s3)C2=O)c1 | 140 nM

More lines, now with the values ahead:

Ki | SMILES
6 nM | N=C(N)c1ccc(N)c(CN2CC[C@H](NS(=O)(=O)c3ccc(-c4cccnc4)s3)C2=O)c1
150 nM | COc1nccc(-c2ccc(S(=O)(=O)N[C@H]3CCN(Cc4cccc(C(=N)N)c4)C3=O)s2)n1
983 nM | COc1ccc2ccc(S(=O)(=O)N[C@H]3CCN(Cc4ccc(O)c(C(=N)N)c4)C3=O)cc2c1
130 nM | N=C(N)c1cccc(CN2CC[C@H](NS(=O)(=O)c3ccc(-c4ccncc4)cc3)C2=O)c1
41 nM | N=C(N)c1cccc(CN2CC[C@H](NS(=O)(=O)c3ccc(-c4cccnc4)s3)C2=O)c1
1200 nM | COc1ccc2ccc(S(=O)(=O)N[C@H]3CCN(Cc4cc(N)cc(C(=N)N)c4)C3=O)cc2c1
919 nM | COc1ccc2ccc(S(=O)(=O)N(C)[C@H]3CCN(Cc4cc(C(=N)N)ccc4NC(C)=O)C3=O)cc2c1
7 nM | N=C(N)c1ccc(N)c(CN2CC[C@H](NS(=O)(=O)c3ccc(-c4ccon4)s3)C2=O)c1
130 nM | C[n+]1ccc(-c2ccc(S(=O)(=O)N[C@H]3CCN(Cc4cccc(C(=N)N)c4)C3=O)cc2)cc1
2 nM | N=C(N)c1ccc(O)c(CN2CC[C@H](NS(=O)(=O)c3ccc(-c4cccnc4)s3)C2=O)c1
49 nM | N=C(N)c1cccc(CN2CC[C@H](NS(=O)(=O)c3ccc(-c4ccon4)s3)C2=O)c1
330 nM | N=C(N)c1cccc(CN2CC[C@H](NS(=O)(=O)c3ccc(-c4cc[n+]([O-])cc4)cc3)C2=O)c1
130 nM | N=C(N)c1ccc(F)c(CN2CC[C@H](NS(=O)(=O)c3ccc(-c4cccnc4)s3)C2=O)c1

target: Prothrombin (Homo sapiens, UniProt P00734); assay: Inhibition of human coagulation factor II
Procedure, shortened: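 Human thrombin, final 1 nM, in 0.05 M Tris, 0.15 M NaCl, 0.1% PEG-8000, pH 7.5, room temperature. Inhibitor preincubated with enzyme 30 min, then reaction started with Pefachrome TH (50 µM final). p-Nitroanilide release read continuously at 405 nm for 5 min, under 10% substrate consumed. IC50 taken from initial velocities; apparent Ki by Cheng-Prusoff, assuming competitive inhibition.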

SMILES | Ki
COc1ccc2ccc(S(=O)(=O)N[C@H]3CCN(Cc4cccc(C(=N)N)c4)C3=O)cc2c1 | 1430 nM
COc1ccc2ccc(S(=O)(=O)N[C@H]3CCN(Cc4cc(C(=N)N)ccc4O)C3=O)cc2c1 | 206 nM
COc1ccc2ccc(S(=O)(=O)N[C@H]3CCN(Cc4cc(C(=N)N)ccc4N)C3=O)cc2c1 | 278 nM
N=C(N)c1ccc(O)c(CN2CC[C@H](NS(=O)(=O)c3ccc(-c4ccon4)s3)C2=O)c1 | 2220 nM
N=C(N)c1cccc(CN2CC[C@H](NS(=O)(=O)c3ccc(-c4ccccc4)cc3)C2=O)c1 | > 4000 nM
N=C(N)c1cccc(CN2CC[C@H](NS(=O)(=O)c3ccc(-c4ccccn4)cc3)C2=O)c1 | 4000 nM
COC(=O)COc1ccc(C(=N)N)cc1CN1CC[C@H](NS(=O)(=O)c2ccc3ccc(OC)cc3c2)C1=O | 263 nM
COc1ccc2ccc(S(=O)(=O)N[C@H]3CCN(Cc4cc(C(=N)N)ccc4OCC(=O)O)C3=O)cc2c1 | > 4000 nM
N=C(N)c1cccc(CN2CC[C@H](NS(=O)(=O)c3ccc(-c4cccnc4)cc3)C2=O)c1 | 1960 nM
COc1ccc2ccc(S(=O)(=O)N(C)[C@H]3CCN(Cc4cccc(C(=N)N)c4)C3=O)cc2c1 | 1050 nM
COc1ccc2ccc(S(=O)(=O)N(C)[C@H]3CCN(Cc4cc(C(=N)N)ccc4N)C3=O)cc2c1 | 201 nM
Cn1ccnc1-c1ccc(S(=O)(=O)N[C@H]2CCN(Cc3cccc(C(=N)N)c3)C2=O)cc1 | > 4000 nM
N=C(N)c1cccc(CN2CC[C@H](NS(=O)(=O)c3ccc(-c4ccncc4)s3)C2=O)c1 | 3000 nM
N=C(N)c1cccc(CN2CC[C@H](NS(=O)(=O)c3ccc(-c4ccccn4)s3)C2=O)c1 | > 4000 nM

Second part, the molecule after the results:

Ki | SMILES
2600 nM | N=C(N)c1ccc(N)c(CN2CC[C@H](NS(=O)(=O)c3ccc(-c4cccnc4)s3)C2=O)c1
> 4000 nM | COc1nccc(-c2ccc(S(=O)(=O)N[C@H]3CCN(Cc4cccc(C(=N)N)c4)C3=O)s2)n1
> 4000 nM | COc1ccc2ccc(S(=O)(=O)N[C@H]3CCN(Cc4ccc(O)c(C(=N)N)c4)C3=O)cc2c1
> 4000 nM | N=C(N)c1cccc(CN2CC[C@H](NS(=O)(=O)c3ccc(-c4ccncc4)cc3)C2=O)c1
> 4000 nM | N=C(N)c1cccc(CN2CC[C@H](NS(=O)(=O)c3ccc(-c4cccnc4)s3)C2=O)c1
> 4000 nM | COc1ccc2ccc(S(=O)(=O)N[C@H]3CCN(Cc4cc(N)cc(C(=N)N)c4)C3=O)cc2c1
> 4000 nM | COc1ccc2ccc(S(=O)(=O)N(C)[C@H]3CCN(Cc4cc(C(=N)N)ccc4NC(C)=O)C3=O)cc2c1
2230 nM | N=C(N)c1ccc(N)c(CN2CC[C@H](NS(=O)(=O)c3ccc(-c4ccon4)s3)C2=O)c1
> 4000 nM | C[n+]1ccc(-c2ccc(S(=O)(=O)N[C@H]3CCN(Cc4cccc(C(=N)N)c4)C3=O)cc2)cc1
2800 nM | N=C(N)c1ccc(O)c(CN2CC[C@H](NS(=O)(=O)c3ccc(-c4cccnc4)s3)C2=O)c1
> 4000 nM | N=C(N)c1cccc(CN2CC[C@H](NS(=O)(=O)c3ccc(-c4ccon4)s3)C2=O)c1
> 4000 nM | N=C(N)c1cccc(CN2CC[C@H](NS(=O)(=O)c3ccc(-c4cc[n+]([O-])cc4)cc3)C2=O)c1
4000 nM | N=C(N)c1ccc(F)c(CN2CC[C@H](NS(=O)(=O)c3ccc(-c4cccnc4)s3)C2=O)c1

target: Tissue factor (Homo sapiens) (UniProt P13726); assay: as §1; assay type: functional; procedure, shortened: as §2
Sequence (P13726 whole entry): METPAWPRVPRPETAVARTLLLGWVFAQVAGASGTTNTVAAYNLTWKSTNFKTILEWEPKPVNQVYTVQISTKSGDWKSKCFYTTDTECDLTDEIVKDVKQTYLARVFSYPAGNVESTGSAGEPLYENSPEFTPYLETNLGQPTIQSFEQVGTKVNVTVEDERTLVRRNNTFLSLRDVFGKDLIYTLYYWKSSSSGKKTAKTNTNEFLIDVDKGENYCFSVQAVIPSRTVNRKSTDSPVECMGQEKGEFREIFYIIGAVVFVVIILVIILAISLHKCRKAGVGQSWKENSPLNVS

APTT | SMILES
0.32 µM | N=C(N)c1ccc(O)c(CN2CC[C@H](NS(=O)(=O)c3ccc(-c4cccnc4)s3)C2=O)c1
